Activity, ED50 and LD50 data for nine compounds are collected here from ChEMBL document CHEMBL3243935, “Analgesic and tranquilizing activity of 5,8-disubstituted 2-aminomethyl-3,4-dihydronaphthalenes” (J Med Chem, 1978).

Active and inactive are the calls of the source.

For series [1], the system named is Mus musculus. In words: Analgesic activity in Swiss CD mouse at 56 mg/kg, ip measured 0.5 hr post treatment by hot-plate method relative to control. It is filed as functional. The following applies: route intraperitoneal. The essentials: (§1)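 Male mice, about 20 g, dosed ip in saline. Each mouse was dropped into a glass cylinder on an aluminium plate held at 57 °C. Latency to the first flick of a hind foot was timed at 0.5 and 2 h post-dose, with a 10-s cutoff. At least ten mice per dose. Percent control = mean latency ÷ mean control latency × 100; 200% was the lower bound of activity.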
In general terms: Thermal pain tests record how soon the animal reacts.

The subject of series [2] is Mus musculus. In words: Analgesic activity in Swiss CD mouse at 56 mg/kg, ip measured 2 hrs post treatment by hot-plate method relative to control. It is filed as functional. The following applies: route intraperitoneal. In a few lines: as §1
The subject of series [3] is Mus musculus. Briefly: Analgesic activity in Swiss CD mouse assessed as elevation of response latency at 56 mg/kg, ip measured 0.5 hr post treatment by tail flick method relative to control. The following applies: route intraperitoneal. It is filed as functional. The essentials:
(§2)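 Male mice, about 20 g, dosed ip in saline (solution or suspension). High-intensity heat was focused on the tail, and latency to a sudden tail flick was timed, with a 10-s cutoff. Tests ran at 0.5 and 2 h post-dose, with at least ten mice per dose. Percent control = mean latency ÷ mean control latency × 100; 200% was the lower bound of activity.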

Series [4] relates to Mus musculus. In words: Analgesic activity in Swiss CD mouse assessed as elevation of response latency at 56 mg/kg, ip measured 2 hrs post treatment by tail flick method relative to control. It is filed as functional. As to conditions: route intraperitoneal. The essentials: as §2
Series [5] has as its system Canis familiaris. In words: Analgesic activity in dog assessed as increase in response threshold at 16 mg/kg, sc measured 0.5 to 2 hrs post treatment by radiant heat method relative to control. It is filed as functional, organism-based. More on the design: dose 16 mg/kg. The following applies: Canis lupus familiaris. The essentials: (§3)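 Male mongrel dogs, 9-12 kg. The response threshold was the reflex fasciculation of the back muscles under radiant heat. Testing was at 0.5 and 2 h post-dose, with the end point expressed as percent of control latency.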

Series [6] has as its system Mus musculus. In words: Analgesic activity in Swiss CD mouse at 100 mg/kg, ip measured 0.5 hr post treatment by hot-plate method relative to control. It is filed as functional. The following applies: route intraperitoneal. The essentials: as §1
For series [7], the system named is Mus musculus. In words: Analgesic activity in Swiss CD mouse at 100 mg/kg, ip measured 2 hrs post treatment by hot-plate method relative to control. It is filed as functional. As to conditions: route intraperitoneal. The essentials: as §1
Series [8] has as its system Mus musculus. Briefly: Analgesic activity in Swiss CD mouse assessed as elevation of response latency at 100 mg/kg, ip measured 0.5 hr post treatment by tail flick method relative to control. As to conditions: route intraperitoneal. It is filed as functional. The essentials: as §2
Series [9] deals with Mus musculus. In words: Analgesic activity in Swiss CD mouse assessed as elevation of response latency at 100 mg/kg, ip measured 2 hrs post treatment by tail flick method relative to control. It is filed as functional. The following applies: route intraperitoneal. In a few lines: as §2
Series [10] is filed under the species Canis familiaris. Briefly: Analgesic activity in dog assessed as increase in response threshold by radiant heat method. It is filed as functional, organism-based. As to conditions: Canis lupus familiaris. In a few lines:
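Male mongrel dogs (9-12 kg) given drug sc or orally; radiant heat threshold read as reflex fasciculations of the back muscles. Tested at 0.5 and 2 h after dosing, with the end point expressed as percent of control latency.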

Series [11] has as its system Mus musculus. In words: Analgesic activity in ip dosed Swiss CD mouse by hot-plate method relative to control in presence of naloxone. It is filed as functional, organism-based.
Series [12] has as its system Mus musculus. In words: Analgesic activity in ip dosed Swiss CD mouse by tail flick method relative to control in presence of naloxone. It is filed as functional, organism-based.
The species entered for series [13] is Mus musculus. In words: Toxicity in Swiss CD mouse assessed as Straub tail symptom. It is filed as organism-based. As to conditions: in vivo.
For series [14], the species on record is Rattus norvegicus. Briefly: Toxicity in Sprague-Dawley CD rat assessed as Straub tail symptom. The following applies: in vivo. It is filed as organism-based.
The test system of series [15] is Rattus norvegicus. In words: Neuroleptic activity in ip dosed Sprague-Dawley CD rat assessed as reversal of amphetamine-induced stereotypy compound administered 1hr prior challenge. It is filed as functional. The essentials: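 Rats dosed ip, then given amphetamine sulfate 5 mg/kg 1 h later. The ED50 is the dose that reverses the amphetamine-induced stereotypy.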

The subject of series [16] is Rattus norvegicus. In words: Neuroleptic activity in decarboxylase-inhibited Sprague-Dawley CD rat brain assessed as increase in DOPA accumulation at 0.056 mmol/kg relative to control. It is filed as functional. More on the design: scale not given: the % may be the effect or the level left.
Series [17] deals with Mus musculus. In words: Toxicity in Swiss CD mouse assessed as loss of righting reflex at 100 mg/kg, ip measured 0.5 hr post treatment. It is filed as organism-based. As to conditions: in vivo. More on the design: dose 100 mg/kg, route intraperitoneal. In a few lines:
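Male Swiss CD mice (about 20 g) given compound ip in saline solution or suspension, usually 5 mL/kg, during hot-plate/tail-flick screening. At least ten mice per dose. Loss of righting reflex noted at 0.5 h after dosing.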

In series [18] the test system is Rattus norvegicus. In words: Neuroleptic activity in decarboxylase-inhibited Sprague-Dawley CD rat brain assessed as increase in DOPA accumulation at 0.01 mmol/kg relative to control. It is filed as functional. Further details: scale not given: the % may be the effect or the level left.
Series [19] has as its system Rattus norvegicus. Briefly: Neuroleptic activity in decarboxylase-inhibited Sprague-Dawley CD rat brain assessed as increase in DOPA accumulation at 0.001 mmol/kg relative to control. It is filed as functional. Further details: scale not given: the % may be the effect or the level left.
The subject of series [20] is Mus musculus. Briefly: Analgesic activity in Swiss CD mouse at 32 mg/kg, ip measured 0.5 hr post treatment by hot-plate method relative to control. It is filed as functional. The following applies: route intraperitoneal. In a few lines: as §1
Series [21] deals with Mus musculus. Briefly: Analgesic activity in Swiss CD mouse at 32 mg/kg, ip measured 2 hrs post treatment by hot-plate method relative to control. It is filed as functional. The following applies: route intraperitoneal. In a few lines:
as §1

Series [22] concerns Mus musculus. In words: Analgesic activity in Swiss CD mouse assessed as elevation of response latency at 32 mg/kg, ip measured 0.5 hr post treatment by tail flick method relative to control. It is filed as functional. The following applies: route intraperitoneal. The essentials: as §2
Series [23] deals with Mus musculus. Briefly: Analgesic activity in Swiss CD mouse assessed as elevation of response latency at 32 mg/kg, ip measured 2 hrs post treatment by tail flick method relative to control. As to conditions: route intraperitoneal. It is filed as functional. In a few lines:
as §2

A short description of series [24]: Toxicity in ip dosed Swiss CD mouse measured 0.5 to 2 hrs post treatment. The following applies: in vivo. It is filed as organism-based.
Series [25] has as its system Rattus norvegicus. Briefly: Analgesic activity in Sprague-Dawley CD rat at 32 mg/kg, ip measured 0.5 to 2 hrs post treatment by flinch-jump method relative to control. It is filed as functional, organism-based. More on the design: dose 32 mg/kg. The essentials:
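Male rats, 200-300 g, dosed ip (saline solution or suspension). A single rising series of 1-s foot shocks was given just before and at 0.5 and 2 h after dosing. The minimum shock intensity (mA) evoking each behaviour was recorded. No response at the 2.2-mA level counted as activity. At least five rats per dose.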

Series [26] relates to Mus musculus. In words: Analgesic activity in Swiss CD mouse at 100 mg/kg, ip bid for 4 days measured after 4 days by hot-plate method relative to control. It is filed as functional, organism-based. Further details: dose 100 mg/kg. In a few lines: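 Tolerance test in male mice: 100 mg/kg ip bid for 4 days, with hot-plate latency measured against control. A parallel group received morphine sulfate 10 mg/kg ip bid.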

In series [27] the test system is Canis familiaris. Briefly: Analgesic activity in dog assessed as increase in response threshold at 3.2 mg/kg, sc measured 0.5 to 2 hrs post treatment by radiant heat method relative to control. It is filed as functional, Canis lupus familiaris. As to conditions: route subcutaneous. In a few lines: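 Male mongrel dogs (9-12 kg) received the agent sc in saline solution or suspension. The radiant heat stimulus end point was reflex fasciculation of the back muscles. Each animal was tested 0.5 and 2 h after dosing, and the end point was expressed as percent of control latency.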

Series [28] has as its system Canis familiaris. In words: Analgesic activity in po dosed dog assessed as increase in response threshold by radiant heat method. It is filed as functional. As to conditions: Canis lupus familiaris. The essentials:
as §3

Series [29] concerns Mus musculus. Briefly: Analgesic activity in Swiss CD mouse at 100 mg/kg, ip bid for 4 days by hot-plate method relative to control in presence of naloxone. More on the design: dose 100 mg/kg. It is filed as functional, organism-based.
Series [30] relates to Mus musculus. Briefly: Analgesic activity in Swiss CD mouse at 100 mg/kg, ip bid for 4 days by tail flick method relative to control in presence of naloxone. It is filed as functional, organism-based. More on the design: dose 100 mg/kg.
Series [31] relates to Mus musculus. In words: Analgesic activity in Swiss CD mouse at 100 mg/kg, ip bid for 4 days measured after naloxone challenge on day 4 by hot-plate method relative to control. It is filed as functional, organism-based. More on the design: dose 100 mg/kg.
Series [32] has as its system Rattus norvegicus. Briefly: Neuroleptic activity in decarboxylase-inhibited Sprague-Dawley CD rat brain assessed as increase in DOPA accumulation at 0.1 mmol/kg relative to control. It is filed as functional. Further details: scale not given: the % may be the effect or the level left.

For the compound `CCOC(=O)C1(c2ccccc2)CCN(C)CC1` [MEPERIDINE], the Activity in the series with Mus musculus [1] is recorded as 296%; with Mus musculus [2], 231%; with Mus musculus [3] it was 194%; with Mus musculus [4] it was 160%. Besides, the result in the series on Canis familiaris [5] was Active.

Consider `COc1ccc(Cl)c2c1CCC(CN1CCC(C(N)=O)CC1)=C2.O`, for which the Activity with Mus musculus [6] is 314%; with Mus musculus [7] it was 329%; in the series on Mus musculus [8], 274%; in the series with Mus musculus [9] it was 132%; in the series filed under Mus musculus [13], “Non-toxic”; in the series filed under Rattus norvegicus [14], “Non-toxic”. In addition, the result in the series listed under Canis familiaris [10], with Mus musculus [11] and in the series with Mus musculus [12] was inactive.

A word on the ED50: it is the midpoint of the dose-response relation. For `Br.COc1ccc(Cl)c2c1CCC(CN1CCOCC1)=C2`, the ED50 in the series on Rattus norvegicus [15] was over 32 mg/kg. In addition, the Activity in the series with Mus musculus [6] is 95%; in the series with Mus musculus [7], 90%; in the series with Mus musculus [8], 136%; in the series with Mus musculus [9] it was 125%; in the series with Rattus norvegicus [16], 243%.

Take `CCc1ccc2c(c1)C=C(CN1CCCC1)CC2.Cl`: the Activity in the series with Mus musculus [7] was 130%; in the series on Mus musculus [9], 198%; with Mus musculus [17], “Toxic”.

For `COc1ccc(Cl)c2c1CCC(CN1CCC3(CC1)C(=O)NCN3c1ccccc1)=C2`, the ED50 with Rattus norvegicus [15] was 1 mg/kg. The Activity in the series on Rattus norvegicus [18] was 154%.

As for `COc1ccc(Cl)c2c1CCC(CN1CCC(C(=O)N3CCCC3)CC1)=C2.Cl.O`, the Activity in the series on Mus musculus [6] was found to be 213%; in the series on Mus musculus [7] it was 155%; in the series on Mus musculus [8], 262%; in the series with Mus musculus [9], 172%; in the series on Rattus norvegicus [18], 332%.

With `CCOC1(c2ccccc2)CCN(CC2=Cc3c(Cl)ccc(OC)c3CC2)CC1`, the Activity with Mus musculus [6] came out at 262%; with Mus musculus [7], 156%; in the series on Mus musculus [8], 196%; with Mus musculus [9] it was 157%; in the series on Rattus norvegicus [19], 491%.

By LD50 is commonly meant the dose expected to kill half of the subjects tested. Take `COc1ccc(Cl)c2c1CCC(CN1CCC(OC(C)=O)(c3ccccc3)CC1)=C2.Cl.O`: the Activity was 315% in the series with Mus musculus [20]; 345% with Mus musculus [21]; 317% in the series with Mus musculus [22]; 320% in the series on Mus musculus [23]; “Toxic” in the series listed under Mus musculus [13]; “Toxic” in the series filed under Rattus norvegicus [14]. Moreover, the outcome with Mus musculus [11] and with Mus musculus [12] was inactive. Also, the LD50 in series [24] stood at 32 mg/kg.

On to `Br.COc1ccc(Cl)c2c1CCC(CN1CCCC1)=C2`, for which the ED50 with Rattus norvegicus [15] came to 32 mg/kg; in the series on Canis familiaris [28], 16.2 mg/kg. Also, the Activity in the series with Mus musculus [6] is 282%; in the series on Mus musculus [7], 117%; with Mus musculus [8], 238%; in the series on Mus musculus [9], 135%; in the series with Canis familiaris [27], 50%; with Rattus norvegicus [32] it was 288%. The result in the series with Rattus norvegicus [25], with Mus musculus [26], with Mus musculus [29], in the series on Mus musculus [30] and in the series on Mus musculus [31] was Active.
